Active and inactive are the calls of the source. No cut-off for these calls is given here.
Experiments:
Prothrombin [1] = biological target: T1, Prothrombin (Homo sapiens, UniProt P00734); test: Inhibition of thrombin (unknown origin)
Prothrombin [2] = biological target: T1, Prothrombin; test: Partial allosteric inhibition of human thrombin using […] as substrate measured after 1 min by fibrometric method
Prothrombin [3] = biological target: T1, Prothrombin; test: Inhibition of recombinant thrombin R233A mutant (unknown origin) at 0.02 to 200 uM using spectrozyme TH as substrate pretreated for 10 mins followed by substrate addition by spectrophotometric method
Method in brief: (§1)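 Recombinant wild-type and Ala-mutant thrombins assayed by Spectrozyme TH hydrolysis at pH 7.4 and 25 °C. IC50 derived for each mutant.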

Prothrombin [4] = biological target: T1, Prothrombin; test: Partial allosteric inhibition of human thrombin at 300 uM using spectrozyme TH as substrate pretreated for 10 mins followed by substrate addition by spectrophotometric method relative to control
Prothrombin [5] = biological target: T1, Prothrombin; test: Inhibition of human thrombin using spectrozyme TH as substrate pretreated for 10 mins followed by substrate addition measured in absence of exosite 2 competitor unfractionated heparin by spectrophotometric method
Method in brief: (§2)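 Residual thrombin activity read as Spectrozyme TH hydrolysis in 20 mM Tris-HCl pH 7.4 with 100 mM NaCl, 2.5 mM CaCl2 and 0.1% PEG8000 at 25 °C. Exosite competitors varied: hirudin peptide 0–50 nM or 0–30 nM; UFH 0–50 μM. Apparent IC50 obtained from a logistic fit.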

Prothrombin [6] = biological target: T1, Prothrombin; test: Inhibition of recombinant thrombin K169A mutant (unknown origin) at 0.02 to 200 uM using spectrozyme TH as substrate pretreated for 10 mins followed by substrate addition by spectrophotometric method; method in brief: as §1
Prothrombin [7] = biological target: T1, Prothrombin; test: Inhibition of recombinant thrombin R175A mutant (unknown origin) at 0.02 to 200 uM using spectrozyme TH as substrate pretreated for 10 mins followed by substrate addition by spectrophotometric method; method in brief: as §1
Prothrombin [8] = biological target: T1, Prothrombin; test: Inhibition of recombinant thrombin K236A mutant (unknown origin) at 0.02 to 200 uM using spectrozyme TH as substrate pretreated for 10 mins followed by substrate addition by spectrophotometric method; method in brief: as §1
Prothrombin [9] = biological target: T1, Prothrombin; test: Inhibition of human thrombin using spectrozyme TH as substrate pretreated for 10 mins followed by substrate addition measured in presence of 15 uM exosite 1 competitor hirudine peptide by spectrophotometric method; details: in the assay text read “15 nM” for “15 uM”; method in brief: as §2
Prothrombin [10] = biological target: T1, Prothrombin; test: Mixed-type inhibition of human thrombin assessed as reduction in substrate Vmax using varying levels of spectrozyme TH as substrate measured after 10 mins by Michaelis-Menten plot analysis
Prothrombin [11] = biological target: T1, Prothrombin; test: Inhibition of human thrombin using spectrozyme TH as substrate pretreated for 10 mins followed by substrate addition measured in presence of 30 uM exosite 1 competitor hirudine peptide by spectrophotometric method; details: in the assay text read “30 nM” for “30 uM”; method in brief: as §2
Prothrombin [12] = biological target: T1, Prothrombin; test: Inhibition of recombinant thrombin R165A mutant (unknown origin) at 0.02 to 200 uM using spectrozyme TH as substrate pretreated for 10 mins followed by substrate addition by spectrophotometric method; method in brief: as §1
Prothrombin [13] = biological target: T1, Prothrombin; test: Partial allosteric inhibition of thrombin (unknown origin) assessed as reduction in enzyme-mediated fibrinogen cleavage at 0.5 to 150 uM pretreated for 10 mins followed by fibrinogen addition measured after 1 min by SDS-PAGE analysis relative to control
Method in brief: (§3)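 Cleavage of human fibrinogen (4.7 μM) by 6 nM thrombin with inhibitor at 0 to 150 μM. Products resolved by PAGE.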

Prothrombin [14] = biological target: T1, Prothrombin; test: Mixed-type inhibition of human thrombin assessed as reduction in substrate Vmax at 40 uM using varying levels of spectrozyme TH as substrate measured after 10 mins by Michaelis-Menten plot analysis relative to control
Prothrombin [15] = biological target: T1, Prothrombin; test: Inhibition of human thrombin using spectrozyme TH as substrate pretreated for 10 mins followed by substrate addition measured in presence of 10 uM exosite 2 competitor unfractionated heparin by spectrophotometric method; method in brief: as §2
Prothrombin [16] = biological target: T1, Prothrombin; test: Inhibition of human thrombin using spectrozyme TH as substrate pretreated for 10 mins followed by substrate addition measured in absence of exosite 1 competitor hirudine peptide by spectrophotometric method; method in brief: as §2
Prothrombin [17] = biological target: T1, Prothrombin; test: Inhibition of human thrombin using spectrozyme TH as substrate pretreated for 10 mins followed by substrate addition measured in presence of 5 uM exosite 1 competitor hirudine peptide by spectrophotometric method; details: in the assay text read “5 nM” for “5 uM”; method in brief: as §2
Prothrombin [18] = biological target: T1, Prothrombin; test: Inhibition of human thrombin using spectrozyme TH as substrate pretreated for 10 mins followed by substrate addition measured in presence of 50 uM exosite 2 competitor unfractionated heparin by spectrophotometric method; method in brief: as §2
Prothrombin [19] = biological target: T1, Prothrombin; test: Binding affinity to human fluorescence labelled FPRCK-alpha thrombin by fluorimetric method
Method in brief: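 Fluorescein-tagged FPRCK-thrombin titrated with inhibitor at pH 7.4 and 25 °C. Fluorescence decrease recorded ([…]). KD obtained by nonlinear fit to a quadratic equation.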

Prothrombin [20] = biological target: T1, Prothrombin; test: Partial allosteric inhibition of human thrombin using spectrozyme TH as substrate pretreated for 10 mins followed by substrate addition by spectrophotometric method
Method in brief: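 Chromogenic substrate hydrolysis by thrombin read spectrophotometrically in 20 mM Tris-HCl pH 7.4 with […], 100 mM NaCl and 0.1% PEG 8000 at 25 °C. Sigmoidal fits gave IC50 and efficacy (ΔY). Errors ±1 S.E.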

Prothrombin [21] = biological target: T1, Prothrombin; test: Partial allosteric inhibition of thrombin (unknown origin) assessed as reduction in enzyme-mediated fibrinogen cleavage pretreated for 10 mins followed by fibrinogen addition measured after 1 min by SDS-PAGE analysis relative to control; method in brief: as §3
Prothrombin [22] = biological target: T1, Prothrombin; test: Inhibition of human thrombin using spectrozyme TH as substrate pretreated for 10 mins followed by substrate addition measured in presence of 20 uM exosite 2 competitor unfractionated heparin by spectrophotometric method; method in brief: as §2
Prothrombin [23] = biological target: T1, Prothrombin; test: Inhibition of recombinant thrombin R93A mutant (unknown origin) at 0.02 to 200 uM using spectrozyme TH as substrate pretreated for 10 mins followed by substrate addition by spectrophotometric method; method in brief: as §1
Prothrombin [24] = biological target: T1, Prothrombin; test: Ratio of IC50(app) for inhibition of human thrombin using spectrozyme TH as substrate in presence of exosite 2 competitor unfractionated heparin to IC50(app) for inhibition of human thrombin using spectrozyme TH as substrate in absence of exosite 2 competitor unfractionated heparin
[25] = system: Prothrombin (Homo sapiens), P00734 [R97A]; test: Inhibition of recombinant thrombin R97A mutant (unknown origin) at 0.02 to 200 uM using spectrozyme TH as substrate pretreated for 10 mins followed by substrate addition by spectrophotometric method; method in brief: as §1
Prothrombin [26] = biological target: T1, Prothrombin; test: Inhibition of recombinant thrombin R173A mutant (unknown origin) at 0.02 to 200 uM using spectrozyme TH as substrate pretreated for 10 mins followed by substrate addition by spectrophotometric method; method in brief: as §1
Prothrombin [27] = biological target: T1, Prothrombin; test: Inhibition of recombinant thrombin R126A mutant (unknown origin) at 0.02 to 200 uM using spectrozyme TH as substrate pretreated for 10 mins followed by substrate addition by spectrophotometric method; method in brief: as §1
Prothrombin [28] = biological target: T1, Prothrombin; test: Inhibition of recombinant thrombin R101A mutant (unknown origin) at 0.02 to 200 uM using spectrozyme TH as substrate pretreated for 10 mins followed by substrate addition by spectrophotometric method; method in brief: as §1
Prothrombin [29] = biological target: T1, Prothrombin; test: Non-competitive inhibition of human thrombin assessed as reduction in substrate Vmax using varying levels of spectrozyme TH as substrate measured after 10 mins by Michaelis-Menten plot analysis
Prothrombin [30] = biological target: T1, Prothrombin; test: Non competitive inhibition of human thrombin assessed as reduction in substrate Vmax at 40 uM using varying levels of spectrozyme TH as substrate measured after 10 mins by Michaelis-Menten plot analysis relative to control
Prothrombin [31] = biological target: T1, Prothrombin; test: Inhibition of recombinant thrombin K235A mutant (unknown origin) at 0.02 to 200 uM using spectrozyme TH as substrate pretreated for 10 mins followed by substrate addition by spectrophotometric method; method in brief: as §1
Prothrombin [32] = biological target: T1, Prothrombin; test: Binding affinity to wild-type thrombin (unknown origin) by intrinsic fluorescence method
Method in brief: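 Intrinsic fluorescence titration of wild-type plasma thrombin at pH 7.4 and 25 °C. KD derived from the fluorescence change.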

Molecule	inhibition (Prothrombin [3])	inhibition (Prothrombin [4]) [%]	IC50 (Prothrombin [5]) [µM]	inhibition (Prothrombin [6])	inhibition (Prothrombin [7])	inhibition (Prothrombin [8])	IC50 (Prothrombin [9]) [µM]	IC50 (Prothrombin [11]) [µM]	inhibition (Prothrombin [12])	inhibition (Prothrombin [13]) [%]	IC50 (Prothrombin [15]) [µM]	IC50 (Prothrombin [16]) [µM]	IC50 (Prothrombin [17]) [µM]	IC50 (Prothrombin [18]) [µM]	Kd (Prothrombin [19]) [µM]	Efficacy (Prothrombin [20]) [%]	IC50 (Prothrombin [20]) [µM]	inhibition (Prothrombin [21])	IC50 (Prothrombin [22]) [µM]	other results
CCOC(=O)c1c(C)oc2cc(OC(=O)c3ccc(OC)cc3)c(OS(=O)(=O)O)cc12																				Efficacy (Prothrombin [1]): 54%
H-PEHPAETEYDSLYPEDDL-OH																				IC50 (Prothrombin [2]): 130 µM
CCOC(=O)c1c(C)oc2cc(OCc3ccccc3)c(OCc3oc4cc(OCC5CCCCC5)c(OS(=O)(=O)O)cc4c3C(=O)OCC)cc12	inactive	> 50	2	inactive	inactive	inactive	3.6	2.9	inactive	> 90	2.7	2	2.6	2.6	1	90	3.6	Dose-dependent effect	2.8	inhibition (Prothrombin [10]): Dose-dependent effect; fold change (FC) (Prothrombin [14]): 2
CCOC(=O)c1c(C)oc2cc(OCCc3ccccc3)c(OCc3oc4cc(OC)c(OS(=O)(=O)O)cc4c3C(=O)OCC)cc12	Active	> 50	1.3	Active	Active	Active	1.6	1.5	Active	70	3.3	1.3	2.7	14.5	3.7	58	1.8	Dose-dependent effect	3.4	inhibition (Prothrombin [23]): Active; Ratio IC50 (Prothrombin [24]): 11; inhibition [25]: Active; inhibition (Prothrombin [26]): Active; inhibition (Prothrombin [27]): Active; inhibition (Prothrombin [28]): Active; inhibition (Prothrombin [29]): Dose-dependent effect; fold change (FC) (Prothrombin [30]): 2; inhibition (Prothrombin [31]): Active; Kd (Prothrombin [32]): 2.8 µM

— ChEMBL document CHEMBL4184294, “A small group of sulfated benzofurans induces steady-state submaximal inhibition of thrombin” (Bioorg Med Chem Lett, 2018)
